Among the data in PubChem BioAssay AID686939 (The Scripps Research Institute Molecular Screening Center, 2013) are activation values, retold here.

In all, about 3,500 compounds went through this assay and about 1,400 (40%) were called active. The set was probably picked from earlier hits. Only a sample is shown. A number with no mark means an inactive call.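 Rule for the calls: active = activation above the solvent-only control well mean plus 3 SD, averaged across control plates (cut at about 5.2% in these data); inactive = the rest.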

A short description of the test: GAL4-VP16 luciferase reporter activation, counter-screen for SMARCA2 (BRM) activator project, cell-based, pG5luc, luminescence, high throughput (AID 686939). To be noted: HEK293 GAL4-VP16 pG5luc reporter, at 9.1 µM, stronger effect = higher value, scaled: DMSO wells 0%, SAHA wells 100%. In short, it runs like this:
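Material: 293 cells carrying GAL4-VP16 plus UAS-luciferase reporter / Amount: 2,500 transfected 293 cells per well / Times: 24 h exposure, 37 °C, 5% CO2, One-Glo 15 min RT / Measured by: One-Glo luciferase luminescence / Repeats: three replicates per compound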
For `O=C(Nc1ccc2c(c1)CCC2)c1ccc(Br)s1`, the activation was 5.57% (active).
With `O=C(Nc1cc(=O)[nH]c2ncnn12)c1ccccc1Cl`, the activation is 0.46%.
For the compound `CC(C)C[C@H]1CNC(=O)C(=O)N1C[C@H]1CCCN1C[C@H](Cc1ccc(O)cc1)N1C[C@H](CC(C)C)N(CC2CCCCCC2)C(=O)C1=O`, the activation is 0.47%.
`COc1ccc(S(=O)(=O)NC(C)C(=O)N2CCCCCC2)cc1` (centres undefined): the activation is -0.22%.
Consider `Cc1cc(C)c2nc3nc(C)cc(C)c3c(N)c2c1`, for which the activation is 3.96%.
As to `Cc1ccc(Nc2nc(Cl)c(C=O)s2)cc1`, the activation was 3.07%.
Then `CC1CCCCN1C(=S)NCc1ccccc1` (centres undefined), with -0.22%; and `COc1ccc(C(CNC(=O)c2ccc(S(=O)(=O)Nc3ccccc3F)cc2)N(C)C)cc1` (centres undefined), with -0.57%.
With `Cc1ccc(-c2nc3ccc(Cl)cn3c2Cc2ccccc2)cc1`, the activation is 5.49% (active).
`CCOC(=O)c1c(C)[nH]c(C2=NNC(=NC(C)COC)SC2)c1C` (centres undefined): the activation was 8.27% (active).
The value for `Cc1noc(C)c1S(=O)(=O)N(C)C[C@H]1Oc2c(NC(=O)Nc3ccc4c(c3)OCO4)cccc2C(=O)N([C@H](C)CO)C[C@@H]1C` was 0.03%; that for `COc1ccc(-c2csc(Cc3nc(O)cs3)n2)cc1` was 19.6% (active).
Regarding `CC1CCCCC1NC(=O)CN1CCC(O)(c2ccc3c(c2)OCO3)CC1` (centres undefined), the activation was 4.35%.
With `CCCCNC(=O)C1CCC(CNS(=O)(=O)c2ccc(NC(C)=O)cc2)CC1` (centres undefined), the activation is 0.63%.
For the compound `COc1ccc(N=C(C)c2sc3ccccc3c2O)cc1`, the activation is 6.57% (active).
The value for `Cc1cc(-c2n[nH]c(=S)n2/N=C/C(Br)=C/c2ccccc2)n[nH]1` was 4.37%; that for `COCC(C)n1c(SCc2ccc(C(=O)OC)o2)nc2ccccc2c1=O` (centres undefined) was 2.22%; that for `CCc1cc2c(=O)c(-c3ccon3)c(N)oc2cc1OC` was 5.65% (active).
The value for `CC(C)CCNC(=O)c1ccc2c(Cl)c3c(nc2c1)CCC3` was 9.88% (active); that for `COc1ccc(CC2c3cc(OC)c(OC)cc3CC[N+]2(C)CCC(=O)OCCCCCOC(=O)CC[N+]2(C)CCc3cc(OC)c(OC)cc3C2Cc2ccc(OC)c(OC)c2)cc1OC` (centres undefined) was 1.23%; that for `CC(C)(C)C(=O)CSc1nc2ccccc2o1` was 5.87% (active).
On to `COc1ccc(/C(N)=N/OC(=O)Oc2ccccc2)cc1`, for which the activation is -0.09%.
Consider `C/C(CC(=O)NC(C)(C)C)=N\NC(=O)c1ccco1`, for which the activation was 1.25%.
Regarding `O=C(c1cc(-c2ccccc2O)on1)N1CCCC1`, the activation was 9.74% (active).
As for `COc1ccc(Cn2c(C)c(C)c(C#N)c2NC(=O)Nc2ccc(F)cc2)cc1`, the activation was -0.19%.
As to `O=C(Nc1ccc(NC(=O)c2cccs2)cn1)c1ccco1`, the activation is 11.6% (active).
Turning to `Cc1ccc(NC(=O)C(=O)NCc2ccco2)c(C)c1`, the activation is 5.75% (active).
As to `COc1ccc(OCCCC(=O)NCCc2ccccc2)cc1`, the activation was 1.27%.
Regarding `Cc1ccc(NC(=O)c2cnc(SCC(=O)NCC3CCCO3)n(C)c2=O)cc1` (centres undefined), the activation was 3.55%.
